# FXIa inh – factor XIa (human) inhibition; purified FXIa, Boc-Glu-Ala-Arg-AMC fluorogenic substrate; inhibition, % at 5 µM; 220,000 compounds, 0.14% hits; AID 798;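 active = inhibition of at least 40%; inactive = inhibition below 40%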;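 also: fluorescence of freed AMC excited at 355 nm; 0% = enzyme without compound and 100% = no enzyme blank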
# FXIIa inh – blocks human coagulation factor XIIa protease activity. AID 800. purified FXIIa, Boc-QGR-AMC fluorogenic substrate, 2 h. inhibition, % at 5 µM. 220,000 compounds, 0.3% hits. P00748; in the data active = inhibition above about 40%;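 also: 0% = enzyme with no compound and 100% = blank without enzyme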
# Thrombin inh – inhibitors of human thrombin. alpha-thrombin, Boc-VPR-AMC fluorogenic substrate cleavage. inhibition, % at 5 µM. 220,000 compounds, 0.26% hits. AID 1046;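 active = inhibition at or above 40%; inactive = inhibition below 40%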;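 also: 0% = enzyme with no compound and 100% = wells without enzyme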
#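 Test system: human alpha-thrombin protein / Dosing: one concentration per compound, 5 µM, with 0.2% DMSO / Medium: pH 7.5 Tris-saline with Tween 20 / Benchmarks: no-compound enzyme wells and no-enzyme blanks / Read-out basis: percent inhibition of thrombin substrate cleavage / Timing: reaction at room temperature / Measured by: fluorescence, ex 355 nm, em 460 nm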
# hK5 inh – kallikrein 5 (human) inhibition; Q9Y337; recombinant hK5, fluorogenic AMC substrate cleavage; inhibition, % at 5 µM; 210,000 compounds, 0.59% hits;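 active = inhibition of 40% or more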;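 also: 0% = enzyme controls without compound and 100% = no-enzyme blanks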
# Target sequence (Q9Y337 67-293 limits assumed): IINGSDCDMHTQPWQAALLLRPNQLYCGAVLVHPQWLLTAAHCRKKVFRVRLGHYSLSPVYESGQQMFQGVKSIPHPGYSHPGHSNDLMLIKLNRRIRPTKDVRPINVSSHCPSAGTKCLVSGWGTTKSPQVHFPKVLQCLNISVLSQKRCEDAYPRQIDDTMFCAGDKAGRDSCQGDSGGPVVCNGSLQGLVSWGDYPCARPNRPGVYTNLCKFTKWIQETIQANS
# Numbers without * were called inactive; . = no result shown. Most compounds without a hit are left out; they make up all but 1% or so of the library.
SMILES,FXIa inh,FXIIa inh,Thrombin inh,hK5 inh
CC(C)(C)c1ccc(CN2C(=O)CSC2=O)cc1,3,12,-9,-3
CN(C)C(=O)CSC1c2ccccc2C(=O)N1c1ccccc1 (stereo not given),3,11,7,78*
COC(=O)C1C/C(=N\NS(=O)(=O)c2ccc(C)cc2)c2sccc2C1 (stereo not given),8,8,1,-9
CCN(CC)c1ccc(/C=N/NC(=O)c2cccc(S(=O)(=O)N3CCOCC3)c2)cc1,5,3,-14,-14
C/C(=N\OC(=O)C1CC1)C1CC1c1ccc(F)cc1 (stereo not given),33,33,31,52*
CCOC(=O)/C(=N\Nc1cccc(C(F)(F)F)c1)N1CCOCC1,29,24,3,52*
Cc1nnc(NC(=O)CSC2CCCCC2)s1,-7,4,-10,-26
Cn1nccc1NC(=O)Nc1cccc(Cl)c1,2,13,-2,2
COc1ccc(S(=O)(=O)Nc2cc3c4c(oc3c3ccccc23)CC(C)(C)CC4=O)cc1,3,-5,24,48*
COCCn1c(N)c(C(=S)NC(=O)c2cccs2)c(=O)[nH]c1=O,18,35,1,90*
CCN(Cc1ccccc1)c1ccc(/C=N/NC(=O)c2cccc(S(=O)(=O)N3CCOCC3)c2)cc1,12,20,20,56*
O=C1CN(C(=O)COc2ccc(F)cc2Cl)c2ccccc2N1,-4,12,14,54*
COC(=O)c1sccc1NC(=O)/C=C/c1ccc(Cl)cc1Cl,4,8,-2,-16
COc1cccc(NC(=O)c2ccc(C(=O)c3ccccc3)o2)c1,6,9,1,-1
CCOc1ccc(S(=O)(=O)N2CCCCC2)c2ccccc12,1,24,2,-10
O=C(COC(=O)C1=COCCO1)NC1CCCCCCC1,-9,4,-10,-8
CCOC(=O)Nc1c(O)ccc2oc(C)c(-c3ccccc3)c12,7,20,20,84*
O=[N+]([O-])c1ccc2c(c1)c1ccccc1n2CCO,24,50*,39,23
C=CCNCCOCCOc1ccccc1-c1ccccc1,-5,8,-3,0
O=C(CCl)NC1(C(F)(F)F)C(=O)Nc2c1c(=O)[nH]c(=O)n2-c1ccccc1 (stereo not given),6,13,2,3
Cc1cc(C(=O)N/N=C/c2c(C)nn(-c3ccccc3)c2C)n[nH]1,26,34,17,89*
COC(=O)c1cccc(NC(=O)CSc2ncn[nH]2)c1,44*,54*,2,-2
COc1cc(OC)c(CNC2CCCCCC2)cc1Br,-5,1,-11,-5
Cc1ccc(NCC(=O)Nc2cccc(S(=O)(=O)N(C)C)c2)c(Cl)c1,7,21,2,-10
O=C(Nc1ccc(N2CCOCC2)cc1)C1CCN(S(=O)(=O)c2ccccc2F)CC1,7,6,70*,8
SMILES,FXIa inh,FXIIa inh,Thrombin inh,hK5 inh
CC(Sc1nnc(-c2ccco2)o1)C(=O)NCCC1=CCCCC1 (stereo not given),28,21,.,47*
Cc1nc(/C(=N/O)C(N)=O)cs1,12,5,0,3
CCc1ccc(/C=C2/C(=O)N(c3ccccc3)C(=S)N2CC(=O)OC)s1,3,3,-5,-1
COc1cc(NC(=O)c2n[nH]c(=O)c3ccccc23)cc(OC)c1,1,9,1,4
CC(=O)NNC(=O)c1nc(-c2ccccc2)c(C)o1,0,9,2,-5
COC(=O)c1[nH]c(C)c(/C(O)=C2\C(=O)C(=O)N(CCN(C)C)C2c2cccc(OC)c2OC)c1C (stereo not given),5,44*,11,56*
Cc1cc(=O)oc2cc(NC(=O)CC3(CC(=O)O)CCCC3)ccc12,0,-1,-4,52*
COc1ccc(-c2ccc(S(=O)(=O)n3nc(OC(=O)c4cccs4)cc3N)cc2)cc1,9,13,7,9
CC1(C)CC(=O)CC(=NCC(=O)O)C1,-7,-2,0,128*
Cc1ccc(F)c([C@H]2C3C=CCC(c4ccccc4)C3C(=O)N2Cc2ccccc2)c1 (stereo not given in full),1,6,-6,2
CS(=O)(=O)c1ccc(Cl)c(NC(=O)COC(=O)CNC(=O)c2ccccc2)c1,42*,30,15,28
O=C1C2C3c4ccccc4C(c4ccccc43)C2C(=O)N1/N=C/c1cccc(O)c1 (stereo not given),4,24,20,42*
COc1ccc(Cl)cc1NC(=S)NNC(=O)C1(C)CC1(Cl)Cl (stereo not given),6,49*,2,13
CNC(=S)Nc1cccc(C(=O)OC)c1,5,32,9,51*
C=CCSc1nc(C)c(CC=C)c(=O)[nH]1,30,53*,0,2
COc1ccc(CCNC(=O)CSc2nnc(CNc3ccc(Cl)cc3)o2)cc1OC,7,14,0,-25
O=C(COc1ccc([N+](=O)[O-])cc1)NN=C1CCCC1,5,-6,29,55*
COCCNC(=O)CSc1nnc2c(Cl)cc(Cl)cn12,2,56*,17,52*
COC(=O)C1CC(=O)c2ccsc2C1 (stereo not given),-1,9,49*,30
COC(=O)c1ccc2nc(NC(=O)C(C)C)sc2c1,-3,2,-9,-8
COc1ccc(NC(=O)n2nc(OC(=O)c3cccs3)cc2N)cc1,18,19,46*,7
COC(=O)c1ccc2nc(NC(=O)CN3C(=O)CCC3=O)sc2c1,13,21,15,50*
O=C1C=C(NCc2ccc(Cl)c(Cl)c2)CC1,-4,6,-3,-4
COc1cccc(C(=O)NNC2=CC(=O)CC(C)(C)C2)c1,3,13,-2,-8
CCOc1ccc2[nH]c(=O)c(C(c3nnnn3C3CCCCC3)N3CCN(C)CC3)cc2c1 (stereo not given),36,48*,2,-32
SMILES,FXIa inh,FXIIa inh,Thrombin inh,hK5 inh
O=C(O)CC(=O)Nc1ccccc1C(=O)O,15,68*,1,5
CCC(=O)N1CCc2cc(S(=O)(=O)CCC(=O)NCc3ccc4c(c3)OCO4)ccc21,15,15,2,41*
COc1ccccc1NC(=O)N1CCCC1C(=O)NC1CCCCC1 (stereo not given),11,15,54*,22
COc1ccc(C(=O)c2cnc3cc4c(cc3c2C)OCO4)cc1,9,0,34,74*
CCn1c(NCc2ccc3c(c2)OCO3)nc2ccccc21,3,11,21,53*
CC1(C)CC2CC(C)(CN2C(=O)c2cc(-c3ccccc3O)on2)C1 (stereo not given),8,29,26,45*
O=C1c2ccccc2C(=O)N1/N=C/c1ccc(O)c(O)c1O,23,31,11,45*
Cc1cc2ccccc2n1CCNC(=O)c1ccc(Br)o1,2,9,2,3
COc1ccc(N(CC(O)CN2C(=O)NC(C)(C)C2=O)S(=O)(=O)c2ccc(C)cc2)cc1 (stereo not given),2,-8,-5,-14
C#CCn1cc(/C=N/Nc2nc3ccccc3[nH]2)c2ccccc21,-6,0,-6,-15
Cc1ccccc1NC(=O)c1cccc(N2C(=O)C3C4CCC(C4)C3C2=O)c1 (stereo not given),15,21,21,43*
COc1ccc(C2C(=O)c3ccccc3C2=O)cc1OC,9,17,56*,18
